M1 agonist = M1 muscarinic receptor agonists, primary screen, CHO-M1 cells, Fluo-4 calcium, agonist mode; 3% of 64,000 active; B-score at 10 µM; Fluo-4 calcium fluorescence; active compounds read high; Muscarinic acetylcholine receptor M1;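 active = fluorescence rise, raw or as B-score row- and column-corrected plate score, outside the 99.7% band of its plate's samples, either direction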
D1 mod = D1 CRE-luciferase signal change, two-sided – cell-based, HEK293 D1, dopamine EC30, D1 allosteric modulator project, primary screen | D(1A) dopamine receptor (Homo sapiens), P21728 | dopamine EC30 potentiation; actives deviate in either direction | B-score at 10 µM | 5.9% of 58,000 active | AID 641, 2007;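 active = luminescence count or its row- and column-corrected plate score outside the 99.7% band of the plate's sample wells, on either side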
Target sequence (P21728 whole entry, looked up): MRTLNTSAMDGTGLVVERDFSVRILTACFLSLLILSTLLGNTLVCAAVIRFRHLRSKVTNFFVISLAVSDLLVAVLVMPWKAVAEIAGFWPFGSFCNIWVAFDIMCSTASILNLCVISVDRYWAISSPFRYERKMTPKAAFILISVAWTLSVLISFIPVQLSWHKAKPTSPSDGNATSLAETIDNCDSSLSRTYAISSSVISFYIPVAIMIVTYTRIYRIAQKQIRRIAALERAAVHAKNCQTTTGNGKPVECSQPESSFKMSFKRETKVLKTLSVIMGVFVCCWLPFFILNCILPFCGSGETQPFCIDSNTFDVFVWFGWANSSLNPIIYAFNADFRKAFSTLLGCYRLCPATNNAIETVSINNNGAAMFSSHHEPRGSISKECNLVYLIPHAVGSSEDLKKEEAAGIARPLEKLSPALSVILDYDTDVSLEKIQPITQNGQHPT
Htt clearance = clearance of mutant huntingtin inclusions, primary screen, imaging, HeLa Exon1htt(103Q)mCFP, confocal imaging; 0.42% of 47,000 active; inhibition, % at 1.5 µM; aggregate imaging; zero = plate's median compound well;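 active = inhibition of aggregate fluorescence above about 70%, also judged a hit by eye on the cell image, limit read from the data, passing the limit was not always enough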;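 note: cells exposed to compound for three days before fixation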
AP ELISA ortho = alternative complement pathway inhibitors, primary screen, biochemical, ELISA, human serum, orthogonally pooled compounds. AID 1235, 2008. inhibition, % at 5 µM. 0.08% of 62,000 active. LPS-coated ELISA, C3 deposition; tested in compound mixtures;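 active = inhibition above 30% in each of the two pooled mixtures holding the compound, so the lower value exceeds 30%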;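 note: 0% = serum in Mg-EGTA without compound and 100% = EDTA serum blank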
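Test system: human serum alternative complement pathway, C3 deposition on LPS-coated wells; also added: Plate-bound LPS; doses: 5 µM per compound in ten-compound mixtures; schedule: 1 h at 37 °C; detection: Anti-C3 ELISA, OD 450 nm; evaluation: percent inhibition of C3 deposition onto LPS; repeats: two pool placements per compound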
M1 antagonist = antagonists of rat M1 muscarinic receptor. B-score at 10 µM. Muscarinic acetylcholine receptor M1 (Rattus norvegicus), P08482. 3.4% of 64,000 active. CHO-M1 cells, Fluo-4 calcium, ACh EC80 antagonist mode; active compounds read low. AID 628, 2007;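 active = calcium fluorescence response, raw or row-and-column corrected B-score, differing from the plate sample mean either way at a set confidence level, mostly lower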
M1 antag conf = rat M1 muscarinic receptor antagonists, confirmation, CHO cells, Fluo-4 calcium, duplicate; shares compounds with M1 antagonist; ACh EC80 antagonism; active compounds read low; calcium response (max-min fluorescence) at 10 µM; 43% of 1,700 active; AID 677, 2007;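 active = calcium response below the same-plate mean of wells given acetylcholine alone at its 80%-effect dose, minus 3 SD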;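 note: raw fluorescence intensity difference in arbitrary instrument units and not normalized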
mGluR4 antag = human mGluR4 response to M1 antagonist hits, M1 allosteric modulator project, cell-based, antagonist mode, secondary assay 1. shares compounds with M1 antagonist. CHO-mGluR4 calcium flux, Fluo-4 fluorescence, glutamate EC80; active compounds read low. fluorescence response (max-min) at 10 µM. 0.9% of 1,700 active. AID 678, 2007;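 active = fluorescence response below the plate's average for near-maximal glutamate wells, less 3 SD of those wells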;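 note: raw unnormalized fluorescence span taken in the window right after glutamate addition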
D1 PAM confirm = D1 receptor positive allosteric modulators, retest, confirmation, cell-based, HEK293 D1, CRE-luciferase, duplicate; shares compounds with D1 mod; dopamine EC30 potentiation; active compounds read high; luminescence at 10 µM; 88% of 2,200 active;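 active = luminescence in either of two replicates above the same-plate mean plus 3 SD of the low-dose dopamine control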
D1 no dopamine = D1 receptor agonism without dopamine, confirmation, mechanism study for D1 allosteric modulator project, cell-based, HEK293 D1, CRE-luciferase, secondary assay 1; luminescence, no dopamine; active compounds read high; 0.8% of 1,900 active; AID 646, 2007; luminescence at 10 µM; shares compounds with D1 mod; in the data active = luminescence above about 3900
Isoprot counter = isoproterenol response counter-screen activity for D1 modulators. shares compounds with D1 mod. HEK293 D1 CRE-luciferase, isoproterenol EC30 counter-screen. calls only at 10 µM. 63% of 2,200 active. AID 647;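 active = luminescence in either replicate above plate mean of wells with a partly effective reference agonist dose plus 3 SD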;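 note: isoproterenol raises cAMP through native beta-adrenoceptor Gs so signal bypasses D1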
* marks the source's active call; other numbers are inactive results; i = inactive; . = not tested or not shown; + = active, no number. The list is not random: actives were taken first. Their share in the collection is about 9%.

SMILES	M1 agonist	D1 mod	Htt clearance	AP ELISA ortho	M1 antagonist	D1 PAM confirm	D1 no dopamine	Isoprot counter	others
CC(C)Cn1c(NCCN(C)C)nc2c1c(=O)[nH]c(=O)n2C	-0.13	-0.27	17	-7	0.95	.	.	.
COc1ccc(C(=O)Nc2nnc(Cc3cccs3)s2)cc1OC	-1.1	3*	.	6	-17*	9388*	1740	i	M1 antag conf=621;mGluR4 antag=244
CCCCn1c(=O)n(CC(O)c2ccccc2)c(=O)c2c1ncn2C1CCCC1 (centres undefined)	-0.17	0.22	13	-11	-3.8*	.	.	.	M1 antag conf=450;mGluR4 antag=199
COc1ccc(-c2csc3nc(C)n(-n4cccc4)c(=O)c23)cc1OC	0.67	4.9*	.	-1	0.12	6784*	1784	i
COc1cccc(C(=O)NC2CCN(C(=O)N3CCCCC3)CC2)c1	-0.42	-0.036	-2	2	-0.2	.	.	.
CCOc1cc(S(=O)(=O)n2nc(C)cc2C)ccc1F	-0.98	.	23	1	-5.2*	.	.	.	M1 antag conf=398;mGluR4 antag=249
COc1ccc(C2CC(=O)c3cnc(NC(=O)c4ccccc4)nc3C2)cc1OC (centres undefined)	0.054	4.6*	.	4	-0.31	9012*	1692	+
Cc1nc2ccc(S(=O)(=O)NCC(=O)N3CCCC(C)C3)cc2s1 (centres undefined)	0.12	0.43	-43	0	-0.52	.	.	.
COc1ccc(C2CC(c3cc(OC)ccc3OC)n3nnnc3N2)cc1 (centres undefined)	1.4	2.7*	.	51	-17*	9576*	1560	i	M1 antag conf=635;mGluR4 antag=240
O=C(NCCc1ccccc1)c1cnn2c(C(F)F)cc(C3CC3)nc12	0.0037	5.1*	.	3	-0.42	12520*	1540	+
O=C(c1ccco1)N1CCN(S(=O)(=O)c2ccc3c(c2)CCN3C(=O)C2CC2)CC1	-1.2	4.2*	1	12	-2.4*	11508*	1616	i	M1 antag conf=633;mGluR4 antag=242
CCc1ccc(-c2nc(CN3CCC(C(=O)N4CCN(c5ccccn5)CC4)CC3)c(C)o2)cc1	0.42	7.1*	.	6	-2.6*	6240*	.	+	M1 antag conf=411;mGluR4 antag=213
C=CCn1c(=O)c2c(C)c(C)sc2n2c(Nc3ccccc3)nnc12	0.34	1.6	-21	5	0.15	.	.	.
Cc1ccc(NC(=O)CN(c2ccccc2F)S(C)(=O)=O)cc1	.	-0.32	-34	3	.	.	.	.
CCN(CC)C(=O)c1cccc(-c2ccc(OC)cc2)c1	-0.6	0.073	-33	15	-2.2*	.	.	.	M1 antag conf=622;mGluR4 antag=247
CCC(=O)N1c2ccc(S(=O)(=O)CCC(=O)N3CCn4c3nc3ccccc34)cc2CC1C (centres undefined)	0.61	3.9*	.	13	-3.3*	12244*	1788	+	M1 antag conf=508;mGluR4 antag=208
NC(=O)c1ccc(-n2nnnc2Oc2ccccc2)cc1	0.18	0.64	56	-1	0.36	.	.	.
CCCCN1C2=C(C(=O)CCC2)C(c2ccc(Cl)c(Cl)c2)C2=C1c1ccccc1C2=O (centres undefined)	.	.	-2	.	.	.	.	.
C[N+]12CCC(CC1)C(OC(=O)C(O)(c1ccccc1)c1ccccc1)C2 (centres undefined)	-1.5	-0.026	.	15	-16*	.	.	.	M1 antag conf=16*;mGluR4 antag=243
COc1ccc(N2C(=O)C3CCCN3C2c2cc(OC)c(OC)c(OC)c2)cc1 (centres undefined)	0.21	-0.35	-13	12	-2.1*	.	.	.	M1 antag conf=645;mGluR4 antag=216
Cc1cc(C)c2nc(N3CCC(C(=O)N4CCCC4)CC3)sc2c1	-0.1	3.5*	30	10	-8*	5940	1656	i	M1 antag conf=233*;mGluR4 antag=180
N#CC1=C(N)Oc2n[nH]c(-c3ccc(F)cc3)c2C1c1ccncc1 (centres undefined)	0.37	-0.1	.	12	0.25	.	.	.
O=C(CSc1ccc2ccccc2n1)N1CCC(c2noc3ccc(F)cc23)CC1	.	.	36	.	.	.	.	.
CCN(CC)CCn1c(OC)cc(=O)[nH]c1=O	-0.051	-1.3	.	5	-2.4*	.	.	.	M1 antag conf=670;mGluR4 antag=208
COc1ccc(NC(=O)CSc2nc3c(c(=O)[nH]2)CCC3)cc1OC	-0.04	-0.37	-7	2	-0.013	.	.	.
SMILES	M1 agonist	D1 mod	Htt clearance	AP ELISA ortho	M1 antagonist	D1 PAM confirm	D1 no dopamine	Isoprot counter	others
COCCn1c(C)cc(C(=O)COC(=O)c2c(C)nn(Cc3ccccc3)c2C)c1C	-0.29	.	.	4	-0.21	.	.	.
CCCn1cnc2cc(NCc3cccc(OC)c3)ccc21	-0.17	-0.19	-71	18	-2.4*	.	.	.	M1 antag conf=397*;mGluR4 antag=189
CCN1CCc2c(C#N)c(N3CCCCC3)nc(NCc3ccccc3)c2C1	-2.5	-0.024	.	-1	-0.46	.	.	.
O=C(OCc1ccc(Cl)cc1)c1ccccc1C(=O)c1ccccc1	.	.	23	.	.	.	.	.
Cc1c(NC(=O)C2(C)CCCCC2)c(=O)n(-c2ccccc2)n1C	-0.47	.	.	17	-0.33	.	.	.
Cc1cc(C(=O)O)c(CCCN)s1	-0.3	-0.59	.	-4	0.28	.	.	.
CCCCSc1nc2c(cnn2-c2ccc(F)cc2)c(=O)[nH]1	0.039	7*	48	14	-2.9*	7560*	1648	i	M1 antag conf=643;mGluR4 antag=155
CCn1c(Cn2nnc(-c3ccccc3)n2)nnc1SCc1ccc(Cl)c(Cl)c1	1.4	.	-3	6	0.14	.	.	.
CNC(=O)N(C1=NCC(C)S1)c1ccc(F)cc1F (centres undefined)	0.58	5.3*	-42	8	0.091	16972*	1640	+
O=c1c2ccccc2n(Cc2ccc(F)cc2)c(=O)n1C1CCCC1	-0.00025	4.9*	.	3	-14*	9856*	1664	+	M1 antag conf=576;mGluR4 antag=252
CCC(=O)Nc1cc2c(cc1C(C)=O)OCCO2	-0.54	0.91	.	12	0.74	.	.	.
CC(=O)c1c(C(C)=O)c(C)n(-c2ccc(N)c(C)c2)c1C	.	.	-34	.	.	.	.	.
O=C(O)CCCC(=O)Nc1ccccc1C(=O)N1CCCC1	-0.082	0.038	-66	6	-0.074	.	.	.

Screens: PubChem, several laboratories
